Results: ChEMBL document CHEMBL2396530, “In vitro and in vivo evaluation of polymethylene tetraamine derivatives as NMDA receptor channel blockers” (Bioorg Med Chem Lett, 2013)
Active and inactive are the calls of the source. No cut-off for these calls is given here.

How the values were obtained:
[1] = tested on: Mus musculus; experiment: Antithrombotic activity in photochemically-induced thrombosis C57B/L mouse model assessed as decrease in brain infarction size at 1 to 10 mg/kg, iv after 24 hrs; type: functional, organism-based
[2] = target: Glutamate NMDA receptor; GRIN1/GRIN2A (Homo sapiens, UniProt Q05586+Q12879); experiment: Antagonist activity at recombinant GluN1/GluN2A receptor (unknown origin) expressed in Xenopus laevis oocytes assessed as inhibition of glycine/glutamate-induced inward current at -70mV by two-electrode voltage clamp assay; type: cell-based, Oocyte
Summary of the method: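 Xenopus oocytes injected with GluN1 plus GluN2A cRNA at 1:5 ratio (0.1–4 ng GluN1 plus 0.5–20 ng GluN2A). Two-electrode voltage clamp at -70 mV. Receptors activated by superfusing glycine and glutamate (10 µM). Inward currents recorded. Concentration–inhibition curves built from 5 concentrations per compound to give IC50.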

[3] = tested on: Mus musculus; experiment: Antithrombotic activity in photochemically-induced thrombosis C57B/L mouse model assessed as decrease in brain infarction size at 10 mg/kg, iv after 24 hrs; type: functional, organism-based; set-up: dose 10 mg/kg
[4] = tested on: Mus musculus; experiment: Antithrombotic activity in photochemically-induced thrombosis C57B/L mouse model assessed as decrease in brain infarction size at 0.4 mg/kg, iv after 24 hrs; type: functional, organism-based; set-up: dose 0.4 mg/kg

Chain of Glutamate NMDA receptor; GRIN1/GRIN2A (Q12879 whole entry, other chains not shown): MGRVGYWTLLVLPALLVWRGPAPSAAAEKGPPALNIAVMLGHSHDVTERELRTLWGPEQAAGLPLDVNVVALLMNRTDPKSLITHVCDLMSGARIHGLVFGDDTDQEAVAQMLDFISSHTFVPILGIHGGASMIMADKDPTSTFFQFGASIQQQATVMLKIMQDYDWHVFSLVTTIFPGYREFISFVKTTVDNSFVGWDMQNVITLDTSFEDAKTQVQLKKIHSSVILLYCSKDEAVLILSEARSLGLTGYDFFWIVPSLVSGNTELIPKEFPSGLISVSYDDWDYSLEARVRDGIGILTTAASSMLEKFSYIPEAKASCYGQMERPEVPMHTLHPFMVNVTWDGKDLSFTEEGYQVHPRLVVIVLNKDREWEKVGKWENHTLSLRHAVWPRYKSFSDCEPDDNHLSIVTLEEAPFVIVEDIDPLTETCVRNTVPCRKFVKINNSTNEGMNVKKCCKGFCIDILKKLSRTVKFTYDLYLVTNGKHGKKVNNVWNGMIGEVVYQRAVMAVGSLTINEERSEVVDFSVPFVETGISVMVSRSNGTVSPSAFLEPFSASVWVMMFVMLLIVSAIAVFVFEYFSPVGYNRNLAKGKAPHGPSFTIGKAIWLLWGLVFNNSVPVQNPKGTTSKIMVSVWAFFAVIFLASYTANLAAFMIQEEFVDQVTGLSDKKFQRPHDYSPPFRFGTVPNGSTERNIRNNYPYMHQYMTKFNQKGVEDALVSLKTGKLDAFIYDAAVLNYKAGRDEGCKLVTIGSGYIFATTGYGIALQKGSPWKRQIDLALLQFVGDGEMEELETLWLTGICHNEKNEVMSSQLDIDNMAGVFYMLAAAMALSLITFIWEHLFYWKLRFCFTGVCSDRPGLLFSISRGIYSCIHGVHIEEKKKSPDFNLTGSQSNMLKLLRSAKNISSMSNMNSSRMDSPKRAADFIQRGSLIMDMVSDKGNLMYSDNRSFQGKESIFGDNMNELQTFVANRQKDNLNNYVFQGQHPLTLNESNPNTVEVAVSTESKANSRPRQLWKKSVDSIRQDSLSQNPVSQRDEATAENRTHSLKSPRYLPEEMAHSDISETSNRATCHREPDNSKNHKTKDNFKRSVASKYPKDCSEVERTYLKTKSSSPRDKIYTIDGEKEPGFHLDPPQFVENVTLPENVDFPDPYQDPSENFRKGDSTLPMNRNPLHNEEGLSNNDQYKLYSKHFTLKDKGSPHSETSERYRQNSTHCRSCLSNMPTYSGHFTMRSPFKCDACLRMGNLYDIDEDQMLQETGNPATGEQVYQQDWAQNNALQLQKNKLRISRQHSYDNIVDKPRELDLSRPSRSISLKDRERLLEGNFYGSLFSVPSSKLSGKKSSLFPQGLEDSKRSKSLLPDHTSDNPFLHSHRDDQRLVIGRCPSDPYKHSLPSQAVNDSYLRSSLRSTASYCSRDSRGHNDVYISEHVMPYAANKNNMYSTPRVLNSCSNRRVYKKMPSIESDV

| SMILES | Activity [1] | IC50 [2] | Activity [3] | Activity [4] |
| --- | --- | --- | --- | --- |
| COc1ccccc1CNCCCCCNCCCCCCCCCCNCCCCCNCc1ccccc1OC | inactive | 89.3 nM |  |  |
| COc1ccccc1CNCCCCCCNCCCCCCCCNCCCCCCNCc1ccccc1OC [METHOCTRAMINE] | inactive | 138 nM |  |  |
| CC12CC3CC(C)(C1)CC(N)(C3)C2 |  |  | Active |  |
| c1ccc(C(CNCCCCCCNCCCCCCCCNCCCCCCNCC(c2ccccc2)c2ccccc2)c2ccccc2)cc1 | inactive | 11 nM |  |  |
| c1ccc(C(CNCCCCCCNCCCCCCCCCCCCNCCCCCCNCC(c2ccccc2)c2ccccc2)c2ccccc2)cc1 | inactive | 4.2 nM |  |  |
| COc1ccccc1CNCCCCCNCCCCCCNCCCCCNCc1ccccc1OC |  | 315 nM |  | Active |
| COc1ccccc1CNCCCCCCCCNCCCCCCNCCCCCCCCNCc1ccccc1OC | inactive | 257 nM |  |  |
